Assay outcomes (PubChem)
Sampled rows, rich in hits. Any-hit rate of the full collection: about 3.3%.
DENV2 CPE rescue – inhibitors of DENV2 cytopathic effect, primary screen, cell-based, plate reader, single concentration | DENV2-infected cells, cytopathic effect rescue | CPE inhibition, % at 9.99 µM | 1.7% of 350,000 active; in the data active = CPE inhibition above about 20%, passing the limit was not always enough; inconclusive = no clear call, values can overlap the other calls; tested in BHK-21 cells;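 also: 0% = median of neutral control wells and 100% = median of positive control wells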
FGF22 binding – binders of human FGF22 protein, primary screen, FGF22 synaptogenesis inhibitor project, biophysical, thermal shift, single point; Fibroblast growth factor 22 (Homo sapiens), Q9HCT0; recombinant FGF22 thermal shift, SYPRO orange fluorescence; percent of sucrose octasulfate shift, DMSO zero; activity (Tm shift, normalised), % at 9.99 µM; 1.5% of 340,000 active;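 active = mean Tm shift, scaled 0 neutral to 100 positive control, at about 1.3% or above, every replicate too, limit read from the data; inconclusive = no clear call, values can overlap the other calls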
XiGFP reactiv – activators of inactive X chromosome reactivation, primary screen, imaging, XiGFP fibroblasts, GFP high-content imaging, set 2. activation, % at 7.58 µM. XiGFP mouse fibroblasts, % GFP-positive cells imaging, 3 d; cells co-treated with 5-aza-dC sensitizer; scaled so ellipticine positive control = 100%. 0.055% of 360,000 active;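 active = mean normalized replicate activation at least 10% and every replicate at or above 10%; inconclusive = only one of the two criteria met; inactive = mean below 10% and not all replicates reach 10%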;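 also: 0% = median of on-plate neutral control wells and 100% = ellipticine 6 µM median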
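System: SV40-immortalized XiGFP fibroblast cells, line 68-5-11 / Incubation: 3-day compound exposure, then 15 min fixation at room temperature / Compound: single concentration per compound, delivered by pin transfer / Buffer or medium: DMEM plus 5-aza-dC sensitizer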
E-selectin induc – E-selectin induction in HUVECs, primary screen, imaging, HUVEC, immunofluorescence imaging, single point. P16581. normalized: neutral wells 0, TNF-alpha wells 100. activation, % at 7.58 µM. 0.37% of 260,000 active. AID 686992, 2013;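 active = mean E-selectin-positive cell signal at least 10% of the positive control, reached in at least 60% of replicates, without over 20% cell loss; inconclusive = no rule given, readout overlaps actives, possibly toxicity-flagged; inactive = the rest, including those meeting only one limit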
Target sequence (P16581 whole entry, looked up): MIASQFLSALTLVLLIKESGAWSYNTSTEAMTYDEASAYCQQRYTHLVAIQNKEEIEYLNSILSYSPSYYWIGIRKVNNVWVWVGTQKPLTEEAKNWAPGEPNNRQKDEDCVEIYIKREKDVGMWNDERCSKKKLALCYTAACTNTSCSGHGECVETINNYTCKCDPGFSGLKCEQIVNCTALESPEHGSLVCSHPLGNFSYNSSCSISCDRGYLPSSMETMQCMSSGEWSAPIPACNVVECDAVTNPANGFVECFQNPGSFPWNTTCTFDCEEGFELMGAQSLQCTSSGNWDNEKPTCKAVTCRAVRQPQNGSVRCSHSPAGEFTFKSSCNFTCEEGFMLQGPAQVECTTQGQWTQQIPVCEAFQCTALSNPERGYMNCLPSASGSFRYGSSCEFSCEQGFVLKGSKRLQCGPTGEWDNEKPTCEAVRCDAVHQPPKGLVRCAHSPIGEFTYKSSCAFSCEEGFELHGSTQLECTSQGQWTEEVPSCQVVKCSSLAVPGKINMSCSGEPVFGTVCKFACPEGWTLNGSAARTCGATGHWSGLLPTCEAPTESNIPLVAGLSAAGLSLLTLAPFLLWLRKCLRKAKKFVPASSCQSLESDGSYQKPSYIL
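System: HUVEC / Compound: single concentration / Signal: immunofluorescence imaging / Read-out: percent E-selectin-positive cells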
C2C12 statin – suppressors of statin myotoxicity in C2C12 myotubes, primary screen, cell-based, single point, plate reader | C2C12 myotubes + simvastatin, ATP luminescence, 48 h; scaled: DMSO 0, geranylgeraniol control 100 | 0.78% of 330,000 active | rescue of ATP level, % at 7.49 µM | AID 602340, 2012;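 active = mean ATP rescue above about 67%, or every replicate alone reaching that limit, limit read from the data, passing the limit was not always enough; inconclusive = no clear call, values can overlap the other calls; inactive = mean under the limit and some replicate under it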;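 also: myotubes were challenged with 10 µM simvastatin during compound exposure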
PglD inh – C. jejuni PglD acetyltransferase inhibitors, primary screen, biochemical, DTNB colorimetric, single point. inhibition, % at 12.5 µM. purified PglD enzyme, DTNB colorimetric CoA detection. 0.098% of 360,000 active. UDP-N-acetylbacillosamine N-acetyltransferase PglD (Campylobacter jejuni); in the data active = inhibition above about 16%, passing the limit was not always enough; inconclusive = no clear call, values can overlap the other calls
PglD inh SP – PglD acetyltransferase inhibitors, confirmation, biochemical, DTNB absorbance, single point, cherry-picked samples | AID 743156, 2013 | 320 tested, under 10 active | shares compounds with PglD inh | Purified C. jejuni PglD, DTNB absorbance 412 nm | inhibition, % at 20 µM;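 active = mean inhibition across replicates of at least 20% with every single replicate also at 20% or more; inconclusive = mean inhibition at least 20% but some replicate falls below 20%; inactive = mean inhibition under 20% and not all replicates reach it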;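 also: initial rate of CoA release by acetyl transfer from AcCoA to the UDP-4-amino sugar; 0% = median of neutral control wells and 100% = median of positive control wells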
* = called active by the depositor; ? = inconclusive; / = no result given.

SMILES	DENV2 CPE rescue	FGF22 binding	XiGFP reactiv	E-selectin induc	C2C12 statin	PglD inh	PglD inh SP
Cc1noc(C)c1NC(=O)Nc1ccc2c(c1)C(=O)N([C@H](C)CO)C[C@H](C)[C@H](CN(C)S(C)(=O)=O)OCCCC[C@H](C)O2	-6	0	0	0	/	-2	/
CCC(C(=O)NCc1ccccc1)n1c(CSCCOc2ccccc2)nc2ccccc21 (configuration not stated)	5	-1	0	0	/	/	/
C[C@H]1CN(C)C(=O)c2cc(NS(C)(=O)=O)ccc2O[C@H]1CN(C)S(C)(=O)=O	/	/	0	/	/	/	/
O=C(NCC1CCCO1)[C@@H]1CSC2c3ccccc3C(=O)N21 (some centres not stated)	/	/	/	/	0	22*	-6
O=C(O)/C(=C\c1ccc(Br)cc1)NC(=O)c1cccs1	1	0	0	0	0	25*	2
CCN1C(=O)CC(N2CCN(c3ccc(Cl)cc3)CC2)C1=O (configuration not stated)	/	/	/	/	/	35*	2
COc1ccc(F)cc1S(=O)(=O)N1CCC(C(N)=O)CC1	/	/	/	/	6	22*	-3
COc1ccc(NC(=O)N[C@@H]2CC[C@@H](CCn3cc(-c4ccccc4F)nn3)O[C@@H]2CO)cc1	-5	0	0	0	-3	3	/
CCC(=O)Nc1ccc2c(c1)C(=O)N(C)C[C@@H](OC)[C@H](C)CN(Cc1cc(-c3ccccc3)on1)[C@H](C)CO2	8	0	0	0	-1	0	/
CO[C@H]1CN(C)C(=O)c2cc(NC(C)=O)ccc2OC[C@@H](C)N(C(=O)Cc2cccnc2)C[C@H]1C	-11	0	1	0	-21	15	/
Cn1cnnc1SCC(C)(C)NS(=O)(=O)c1ccc(Cl)cc1	8	0	0	/	-2	29*	?
COc1ccc(/C=C(/NC(=O)c2ccccc2)C(=O)N2CCCC2)cc1	-2	0	0	1	-4	58*	-7
O=C(Oc1coc(CSc2nnc(NC(=O)C3CC3)s2)cc1=O)c1c(F)cccc1F	5	0	0	0	21	63*	4
O=C(NCCCN1CCN(c2cccc(Cl)c2)CC1)c1ccc(N2CCCC2=O)cc1	/	/	/	/	-1	35*	6
COc1cc(/C=N\NC(=O)c2ccc(C)nc2)ccc1OC(=O)c1cccc(F)c1	?	0	0	0	-3	29*	-7
COc1ccc(C#Cc2ccc3c(c2)O[C@H](CN(C)C(=O)Nc2cccc(OC)c2)[C@@H](C)CN([C@H](C)CO)S3(=O)=O)cc1	-7	0	0	0	?	3	/
COc1ccc(-n2ccnc2)cc1	0	0	0	2	/	37*	9
COc1ccc(CSc2nc(O)cc(=O)n2CC(C)C)cc1F	2	-1	0	-14	-2	21*	2
CN1/C(=C\C(=O)Nc2cccc(Cl)c2)C(C)(C)c2ccccc21	-7	0	0	/	-10	20*	13
C[C@H]1CN([C@@H](C)CO)C(=O)c2cc(NS(=O)(=O)c3ccc(Cl)cc3)ccc2O[C@H]1CN(C)Cc1ccc(Cl)c(Cl)c1	1	0	0	0	64	2	/
COc1cccc2cc(-c3nnc(-c4ccccc4)o3)c(=O)oc12	8	0	0	/	-4	21*	4
C[C@@H]1CN([C@@H](C)CO)C(=O)c2cc(Br)cnc2O[C@H]1CN(C)Cc1ccccn1	0	0	0	0	/	-3	/
COc1ccccc1C#Cc1ccc([C@@H]2[C@@H](CO)N3CCCCN(C(=O)C4CC4)C[C@@H]23)cc1	3	0	/	/	/	1	/
CN(C)C(=O)CSc1nnc(-c2cc(-c3cccs3)nc3ccccc23)o1	/	/	/	/	-11	54*	-8
O=C(CCCCCCC(=O)NCc1ccccc1)NCc1ccccc1	5	0	0	2	3	84*	-13
SMILES	DENV2 CPE rescue	FGF22 binding	XiGFP reactiv	E-selectin induc	C2C12 statin	PglD inh	PglD inh SP
O=C1c2cccnc2-c2ncccc21	/	/	/	/	/	-2	/
O=C(NC1CCSc2ccccc21)c1cccc(Br)c1 (configuration not stated)	2	0	0	0	8	2	/
COCC(=O)Nc1ccc2c(c1)C(=O)N(C)C[C@@H](OC)[C@@H](C)CN(C(=O)CC1CC1)[C@@H](C)CO2	-4	0	0	0	10	4	/
C=CCc1c(OC)ccc2c1c(S(=O)(=O)c1ccc(C)cc1)cn2COC	-3	0	0	/	9	22*	1
Cc1ccccc1OCC(=O)N/N=C/c1cc2ccccc2nc1Cl	/	/	/	/	4	26*	3
CN(C(=O)c1ccc(NC(=O)Cc2cccc(NC(=O)C3CCN(C(=O)C4CC4)CC3)c2)cc1)C1CC1	34*	0	0	0	-3	25*	-1
CO[C@H]1CN(C)C(=O)c2ccc(NC(C)=O)cc2OC[C@@H](C)N(C(=O)Cc2cccnc2)C[C@H]1C	4	/	0	3	-4	-1	/
c1ccc(COc2ncnc3c2ncn3CCCNCc2cccs2)cc1	?	43*	0	0	-2	28*	1
COc1ccc(NS(=O)(=O)c2cc3c4c(c2)CCN4C(=O)CC3)cc1OC	/	/	/	/	11	/	/
CC(C)(C)C(=O)Cn1c(=O)n(CC2CCCO2)c(=O)c2ccccc21 (configuration not stated)	/	/	/	/	/	-6	/
O=C(C[C@@H]1CC[C@@H]2[C@H](COC[C@H](O)CN2Cc2ccc(Oc3ccccc3)cc2)O1)N1CCCCC1	-7	-1	0	0	41	-3	/
CN(C)C(=O)C[C@H]1CC[C@H]2[C@H](COc3ccc(NC(=O)C4CCCC4)cc3C(=O)N2C)O1	8	/	0	0	/	/	/
COc1ccccc1CC(=O)N1CCCC1	/	/	/	/	-10	3	/
CC(=O)c1ccc(S(=O)(=O)N2Cc3ccccc3CC2C(=O)O)cc1 (configuration not stated)	3	0	0	/	4	25*	0
Cc1c(C(=O)O)oc2c3c(ccc12)OCCO3	/	/	/	/	35	24*	-2
